Results from ChEMBL document CHEMBL3621119, “Synthesis and Biological Evaluation of Manassantin Analogues for Hypoxia-Inducible Factor 1α Inhibition” (J Med Chem, 2015).
Activity calls are given as the source filed them. The rule behind the calls is not given here.

Experiments:
[1] = target: T1, Hypoxia inducible factors; HIF-1-alpha, HIF-2-alpha (Homo sapiens, UniProt Q16665+Q99814); assay: Inhibition of HIF1 in human HEK293T cells transfected with pGL3-5HRE-VEGF and pRL-SV40 after 24 hrs by dual luciferase reporter assay; type: cell-based; settings: hek-293t
Outline: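 HEK-293T cells seeded at 5×10^3/well, attached 24 h, then co-transfected with pGL3-5HRE-VEGF firefly luciferase reporter (five HRE copies from human VEGF promoter) and pRL-SV40 Renilla plasmid. Serially diluted compounds applied under 1% O2 for 24 h post-transfection. Dual-Glo read-out, firefly then Renilla luminescence, each after 10 min; firefly normalized to Renilla (RLU). Three independent experiments, mean ± SD.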

[2] = target: T1, Hypoxia inducible factors; HIF-1-alpha, HIF-2-alpha; assay: Inhibition of HIF1 in human HEK293T cells transfected with pGL3-5HRE-VEGF and pRL-SV40 after 24 hrs by dual luciferase reporter assay relative to normoxic condition; type: cell-based; design: concentration or dose not given beside the values; settings: HEK-293T, concentration not given here
[3] = Cytotoxicity against human HEK293T cells assessed as survival rate at 10 uM after 24 hrs by MTT assay; type: cell-based, HEK-293T; settings: read-out: Survival
Outline: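 HEK-293T cells seeded at 1×10^4 cells/well and grown 24 h, then exposed under hypoxia for 24 h to serially diluted compounds (0.005–10 μM). MTT added and incubated 4 h at 37 °C. Formazan dissolved in DMSO, absorbance read at 540 nm. Survival expressed as % of cells. Three independent experiments.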

[4] = target: Aryl hydrocarbon receptor nuclear translocator (Homo sapiens) (UniProt P27540); assay: Inhibition of HIF1beta in HEK293T cells under hypoxic condition at 1 uM after 24 hrs by Western blot analysis; type: cell-based; settings: HEK-293T
Chain of Aryl hydrocarbon receptor nuclear translocator (Homo sapiens) (P27540 whole entry): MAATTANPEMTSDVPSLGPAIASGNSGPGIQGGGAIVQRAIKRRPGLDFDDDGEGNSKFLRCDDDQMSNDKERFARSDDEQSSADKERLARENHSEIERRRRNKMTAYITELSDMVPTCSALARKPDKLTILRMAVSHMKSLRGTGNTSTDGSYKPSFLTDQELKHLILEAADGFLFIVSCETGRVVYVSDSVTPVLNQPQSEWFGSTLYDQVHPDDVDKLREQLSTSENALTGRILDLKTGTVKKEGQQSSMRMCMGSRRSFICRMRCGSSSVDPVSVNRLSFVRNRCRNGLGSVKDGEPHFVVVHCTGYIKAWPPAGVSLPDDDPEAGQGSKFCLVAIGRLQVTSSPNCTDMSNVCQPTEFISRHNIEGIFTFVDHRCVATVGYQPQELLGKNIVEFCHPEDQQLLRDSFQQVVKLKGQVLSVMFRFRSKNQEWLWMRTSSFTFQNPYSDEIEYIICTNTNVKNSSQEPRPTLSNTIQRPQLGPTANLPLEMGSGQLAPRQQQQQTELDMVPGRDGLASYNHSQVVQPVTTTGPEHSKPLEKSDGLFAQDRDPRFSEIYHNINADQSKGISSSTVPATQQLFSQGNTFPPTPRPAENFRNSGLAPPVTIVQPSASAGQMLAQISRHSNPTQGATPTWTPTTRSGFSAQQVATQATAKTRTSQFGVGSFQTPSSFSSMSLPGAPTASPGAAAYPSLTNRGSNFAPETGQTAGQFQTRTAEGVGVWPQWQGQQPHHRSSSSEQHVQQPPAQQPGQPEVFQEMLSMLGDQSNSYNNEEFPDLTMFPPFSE
Outline: (§1)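 HEK-293T cells held under hypoxia (1% O2) or normoxia for 24 h with or without 1 μM compound. Total protein lysates run on SDS-PAGE, transferred to nitrocellulose, blocked in 5% skim milk/TBS-0.1% Tween-20. Probed overnight at 4 °C with primary antibodies (HIF-1α, HIF-1β, Cdk6), then HRP secondary. Chemiluminescent detection, β-actin as loading control.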

[5] = target: Hypoxia-inducible factor 1-alpha (Homo sapiens) (UniProt Q16665); assay: Inhibition of HIF-1 alpha in human HEK293T cells under hypoxic condition at 1 uM after 24 hrs by Western blot analysis; type: cell-based; settings: HEK-293T; outline: as §1
Chain of Hypoxia-inducible factor 1-alpha (Homo sapiens) (Q16665 whole entry, looked up): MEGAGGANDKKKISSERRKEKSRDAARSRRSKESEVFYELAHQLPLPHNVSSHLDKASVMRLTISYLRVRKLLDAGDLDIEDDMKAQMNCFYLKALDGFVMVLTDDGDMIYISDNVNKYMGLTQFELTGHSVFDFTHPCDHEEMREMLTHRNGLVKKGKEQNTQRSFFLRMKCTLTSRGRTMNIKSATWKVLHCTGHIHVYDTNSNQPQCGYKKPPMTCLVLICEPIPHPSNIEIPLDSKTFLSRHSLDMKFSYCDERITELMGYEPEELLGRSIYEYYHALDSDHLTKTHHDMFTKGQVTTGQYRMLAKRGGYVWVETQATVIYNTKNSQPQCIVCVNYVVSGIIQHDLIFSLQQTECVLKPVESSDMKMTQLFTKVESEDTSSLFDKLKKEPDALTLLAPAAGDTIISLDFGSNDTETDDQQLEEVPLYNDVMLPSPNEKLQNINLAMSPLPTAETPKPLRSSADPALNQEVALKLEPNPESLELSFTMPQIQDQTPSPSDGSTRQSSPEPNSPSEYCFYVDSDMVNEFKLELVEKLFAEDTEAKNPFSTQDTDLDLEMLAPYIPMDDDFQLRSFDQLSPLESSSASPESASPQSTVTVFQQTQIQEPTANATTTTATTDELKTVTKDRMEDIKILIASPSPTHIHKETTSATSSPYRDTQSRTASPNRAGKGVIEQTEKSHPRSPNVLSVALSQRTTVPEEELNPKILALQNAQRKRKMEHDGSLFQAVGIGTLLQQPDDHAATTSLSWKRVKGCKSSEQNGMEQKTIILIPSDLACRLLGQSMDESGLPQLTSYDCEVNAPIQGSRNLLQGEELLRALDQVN

[6] = target: Hypoxia-inducible factor 1-alpha (Homo sapiens) (UniProt Q16665); assay: Inhibition of HIF1alpha in human HEK293T cells assessed as decrease of Cdk6 expression under hypoxic condition at 1 uM after 24 hrs by Western blot analysis; type: cell-based; settings: HEK-293T; outline: as §1
[7] = target: Hypoxia-inducible factor 1-alpha (Homo sapiens) (UniProt Q16665); assay: Inhibition of HIF1alpha in human HEK293T cells assessed as decrease of VEGF mRNA expression under hypoxic condition at 1 uM after 24 hrs by RT-PCR analysis; type: cell-based; settings: HEK-293T
Outline: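 HEK-293T cells given 1 μM compound under hypoxia for 24 h, with a normoxic control. VEGF mRNA measured by real-time PCR on 10-fold diluted cDNA with gene-specific primers. Cycling: 50 °C 2 min, 95 °C 10 min, then 40 cycles of 95 °C 15 s and 60 °C 1 min. Mean CT normalized to β-actin.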

Row | Compound | IC50 [1] [nM] | inhibition [2] [%] | viability at 24 h, 10 µM [3] [%] | inhibition [4] | inhibition [5] | inhibition [6] | inhibition [7]
1 | COc1cc([C@H]2O[C@H](c3ccc(O[C@H](C)[C@H](O)c4ccccc4)c(OC)c3)[C@H](C)[C@H]2C)ccc1O[C@H](C)[C@H](O)c1ccccc1 | 590 | 79 | > 80 |  |  |  | 
2 | COc1ccc(C(=O)[C@@H](C)Oc2ccc([C@H]3O[C@H](c4ccc(O[C@H](C)C(=O)c5ccc(OC)c(OC)c5)c(OC)c4)[C@H](C)[C@H]3C)cc2OC)cc1OC | 910 | 114 | > 80 |  |  |  | 
3 | COc1cc([C@H]2O[C@H](c3ccc(O[C@H](C)C(=O)c4ccccc4)c(OC)c3)[C@H](C)[C@H]2C)ccc1O[C@H](C)C(=O)c1ccccc1 | 690 | 101 | > 80 | inactive | Active | Active | Active
4 | COc1ccc([C@@H](O)COc2ccc([C@H]3O[C@H](c4ccc(OC[C@H](O)c5ccc(OC)c(OC)c5)c(OC)c4)[C@H](C)[C@H]3C)cc2OC)cc1OC | 380 | 94 | > 80 |  |  |  | 
5 | COc1ccc(C(=O)COc2ccc([C@H]3O[C@H](c4ccc(OCC(=O)c5ccc(OC)c(OC)c5)c(OC)c4)[C@H](C)[C@H]3C)cc2OC)cc1OC | 350 | 93 | > 80 | inactive | Active | Active | Active
6 | COc1ccc([C@@H](O)[C@@H](C)Oc2ccc([C@H]3O[C@H](c4ccc(OC)c(OC)c4)[C@H](C)[C@H]3C)cc2OC)cc1OC | 320 | 113 | > 80 | inactive | Active | Active | Active
7 | COc1ccc([C@@H](OC)[C@@H](C)Oc2ccc([C@H]3O[C@H](c4ccc(O[C@H](C)[C@H](OC)c5ccc(OC)c(OC)c5)c(OC)c4)[C@H](C)[C@H]3C)cc2OC)cc1OC | 430 | 102 | > 80 |  |  |  | 
8 | COc1ccc(C(=O)[C@@H](C)Oc2ccc([C@H]3O[C@H](c4ccc(O[C@H](C)C(=O)c5ccc(OC)c(O)c5)c(OC)c4)[C@H](C)[C@H]3C)cc2OC)cc1O | 2110 | 78 | > 80 |  |  |  | 
9 | COc1ccc(CCOc2ccc([C@H]3O[C@H](c4ccc(OCCc5ccc(OC)c(OC)c5)c(OC)c4)[C@H](C)[C@H]3C)cc2OC)cc1OC | 1440 | 64 | > 80 |  |  |  | 
10 | COc1ccc(C(=O)COc2cc(C(=O)[C@@H](C)Oc3ccc([C@H]4O[C@H](c5ccc(O[C@H](C)C(=O)c6ccc(OC)c(OCC(=O)c7ccc(OC)c(OC)c7)c6)c(OC)c5)[C@H](C)[C@H]4C)cc3OC)ccc2OC)cc1OC |  | 36 | > 80 |  |  |  | 
11 | COc1ccc(C(=O)[C@@H](C)Oc2ccc([C@H]3O[C@H](c4ccc(OC)c(OC)c4)[C@H](C)[C@H]3C)cc2OC)cc1OC | 3700 | 82 | > 80 |  |  |  | 
12 | COc1ccc([C@H](COc2ccc([C@H]3O[C@H](c4ccc(OC[C@H](OC)c5ccc(OC)c(OC)c5)c(OC)c4)[C@H](C)[C@H]3C)cc2OC)OC)cc1OC | 1930 | 87 | > 80 |  |  |  | 
